Results of several laboratories.
Protocols differ between the studies behind these lines. pIC50: −log10 of the molar value. In brackets after ≈: the same amount, converted by molar mass.

For `CC[C@H]1OC(=O)[C@H](C)[C@@H](O[C@H]2C[C@@](C)(OC)[C@@H](O)[C@H](C)O2)[C@H](C)[C@@H](O[C@@H]2O[C@H](C)C[C@H](N(C)C)[C@H]2O)[C@](C)(O)C[C@@H](C)/C(=N\OCOCCOC)[C@H](C)[C@@H](O)[C@]1(C)O`, the MIC90 was 16 µg/mL (Streptococcus pneumoniae; microbial growth; PRSP; clinical isolate).
For `CC1(C)C[C@H]2[C@H]1CC[C@]1(C)CCC[C@@]2(n2cc(CN3CCOCC3)nn2)C1`, the inhibition was under 50% (HT-29; cell growth or viability, CCK-8; 10 µM).
The inhibition zone of `CCS(=O)(=O)Oc1cc(C=NNC(=O)CSc2nc3c(C)cccc3c(=O)n2-c2ccccc2)ccc1OC` is reported as 3 mm (Klebsiella pneumoniae; microbial growth, well diffusion; 20 µg/mL).
`CC(=O)NC[C@H]1CN(c2ccc(N3CCOCC3)c(F)c2)C(=O)O1` has an MIC of 0.5 µg/mL (≈ 1.48 µM) (Streptococcus pneumoniae; microbial growth, agar dilution; ATCC49619).
With `CCS(=O)(=O)Oc1cc(C=NNC(=O)CSc2nc3ccc(Cl)cc3c(=O)n2-c2ccccc2)ccc1OC` the inhibition zone was 2 mm (Klebsiella pneumoniae; microbial growth, well diffusion; 20 µg/mL).
`CC1(C)C[C@H]2[C@H]1CC[C@]1(C)CCC[C@@]2(n2cc(C(=O)NCCN)nn2)C1` has an inhibition of 78.3% (HT-29; cell growth or viability, CCK-8; 50 µM).
The MIC of `CC1(C)S[C@@H]2[C@H](NC(=O)[C@H](N)c3ccccc3)C(=O)N2[C@H]1C(=O)O` is reported as 0.5 µg/mL (≈ 1.43 µM) (Streptococcus pneumoniae; microbial growth, agar dilution; ATCC49619).
`Cc1nc(Nc2ncc(C(=O)Nc3c(C)cccc3Cl)s2)cc(N2CC[C@H](O)C2)n1` has an inhibition of 58% (U2932; cell growth or viability, ATP luminescence; 10 µM, 72 h).
The inhibition zone of `CCCS(=O)(=O)Oc1ccc(C=NNC(=O)CSc2nc3c(C)cccc3c(=O)n2-c2ccccc2)cc1OC` is reported as 2 mm (Klebsiella pneumoniae; microbial growth, well diffusion; 20 µg/mL).
The MIC90 of `CN[C@H](CC(C)C)C(=O)N[C@H]1C(=O)N[C@@H](CC(N)=O)C(=O)N[C@H]2C(=O)N[C@H]3C(=O)N[C@H](C(=O)N[C@H](C(=O)O)c4cc(O)cc(O)c4-c4cc3ccc4O)[C@H](O)c3ccc(c(Cl)c3)Oc3cc2cc(c3O[C@@H]2O[C@H](CO)[C@@H](O)[C@H](O)[C@H]2O[C@H]2C[C@](C)(N)[C@H](O)[C@H](C)O2)Oc2ccc(cc2Cl)[C@H]1O` is reported as 1 µg/mL (Streptococcus pneumoniae; microbial growth; PRSP; clinical isolate).
`O=c1c2cc(Cl)ccc2nc(-c2ccccc2)n1N=Cc1cccc(O)c1` has a pIC50 of 3.49 (LLC-PK1; cell growth or viability, MTT; 72 h).
`C=C[C@]1(C)C[C@@H](OC(=O)CS[C@@H]2C[C@H]3CC[C@@H](C2)N3C)[C@]2(C)[C@H](C)CC[C@]3(CCC(=O)[C@H]32)[C@@H](C)[C@@H]1O` has an MIC of 0.0312 µg/mL (≈ 0.0604 µM) (Streptococcus pneumoniae; microbial growth, agar dilution; ATCC49619).
For `COc1ccc(C=NNC(=O)CSc2nc3ccc(Cl)cc3c(=O)n2-c2ccccc2)cc1OS(C)(=O)=O`, the inhibition zone was 3 mm (Klebsiella pneumoniae; microbial growth, well diffusion; 20 µg/mL).
The inhibition of `CC1(C)C[C@H]2[C@H]1CC[C@]1(C)CCC[C@@]2(n2cc(C(=O)N3CCNCC3)nn2)C1` is reported as 91.6% (HT-29; cell growth or viability, CCK-8; 10 µM).
For `CCCS(=O)(=O)Oc1ccc(C=NNC(=O)CSc2nc3ccc(Cl)cc3c(=O)n2-c2ccccc2)cc1OC`, the inhibition zone was 2 mm (Klebsiella pneumoniae; microbial growth, well diffusion; 20 µg/mL).
For `CC1(C)C[C@H]2[C@H]1CC[C@]1(C)CCC[C@@]2(NS(=O)(=O)C(C)(C)C)C1`, the inhibition was 71.4% (HT-29; cell growth or viability, CCK-8; 50 µM).
`O=c1c2cc(Cl)ccc2nc(-c2ccccc2)n1N=Cc1ccc(Cl)c(Cl)c1` gave a pIC50 of 3.47 (LLC-PK1; cell growth or viability, MTT; 72 h).
With `CC1(C)C[C@H]2[C@H]1CC[C@]1(C)CCC[C@@]2(n2cc(C(=O)NC3CCNCC3)nn2)C1` the inhibition was 68.1% (HT-29; cell growth or viability, CCK-8; 10 µM).
`COc1ccc(C=Nn2c(-c3ccccc3)nc3ccc(Cl)cc3c2=O)cc1O` gave a pIC50 of 3.55 (LLC-PK1; cell growth or viability, MTT; 72 h).
`CCS(=O)(=O)Oc1ccc(C=NNC(=O)CSc2nc3c(C)cccc3c(=O)n2-c2ccccc2)cc1` has an inhibition zone of 2 mm (Klebsiella pneumoniae; microbial growth, well diffusion; 20 µg/mL).
The inhibition of `CC1(C)C[C@H]2[C@H]1CC[C@]1(C)CCC[C@@]2(n2cc(CNC(N)=O)nn2)C1` is reported as under 50% (HT-29; cell growth or viability, CCK-8; 10 µM).
`CCCS(=O)(=O)Oc1ccc(C=NNC(=O)CSc2nc3c(C)cccc3c(=O)n2-c2ccccc2)cc1` has an inhibition zone of 3 mm (Klebsiella pneumoniae; microbial growth, well diffusion; 20 µg/mL).
`CC1(C)S[C@@H]2[C@H](NC(=O)[C@H](N)c3ccc(O)cc3)C(=O)N2[C@H]1C(=O)O` has an MIC90 of 3 µM (Vibrio vulnificus; microbial growth, broth dilution).
`CC1(C)C[C@H]2[C@H]1CC[C@]1(C)CCC[C@@]2(NS(=O)(=O)c2cc(Cl)cc(Cl)c2O)C1` gave an inhibition of under 50% (HT-29; cell growth or viability, CCK-8; 10 µM).
With `O=c1oc2ccccc2c(Nc2ccccc2)c1I` the MIC90 was 9 µg/mL (Klebsiella pneumoniae; microbial growth, broth dilution).
For `CC1(C)C[C@H]2[C@H]1CC[C@]1(C)CCC[C@@]2(NS(=O)(=O)c2ccc(OC(F)(F)F)cc2)C1`, the inhibition was under 50% (HT-29; cell growth or viability, CCK-8; 10 µM).
For `COc1cc(C=NNC(=O)CSc2nc3ccc(Cl)cc3c(=O)n2-c2ccccc2)ccc1OS(C)(=O)=O`, the inhibition zone was 2 mm (Klebsiella pneumoniae; microbial growth, well diffusion; 20 µg/mL).
